Published values of several laboratories.
HDAC2: Histone deacetylase 2 (HDAC2, Homo sapiens, UniProt Q92769)
PDE4A: 3',5'-cyclic-AMP phosphodiesterase 4A (PDE4A, Homo sapiens, UniProt P27815)
HTR2A: 5-hydroxytryptamine receptor 2A (HTR2A, Homo sapiens, UniProt P28223)
PPO3: PPO3 (Agaricus bisporus, UniProt C7FF04)

Structure (SMILES)	target	test	IC50 [µM]
O=C(/C=C/c1cccc(OS(=O)(=O)Oc2ccc(C(F)(F)F)cc2)c1)NO	HDAC2	enzyme activity, inhibitor, fluorescence	0.45
CN(C)C(=O)c1cc2cnc(Nc3ccc(N4CCNCC4)cn3)nc2n1C1CCCC1	PDE4A	enzyme activity, inhibitor, TR-FRET	0.25
CCN(Cc1cc(Br)ccc1O)C(=O)C(N)Cc1ccco1 (stereo not drawn)	HTR2A	calcium signal, antagonist	27
O=C1CC[C@H](N2Cc3cc(N4CCN(CC5CCN(c6ccc([C@@H]7c8ccc(O)cc8CC[C@@H]7c7ccccc7)cc6)CC5)CC4)ccc3C2=O)C(=O)N1	Kappa-type opioid receptor (OPRK1, Homo sapiens, UniProt P41145)	ligand displacement, radioligand	0.25
Nc1nc(-c2ccc(Br)cc2)cc(-c2ccc(-c3cc(-c4ccc(Br)cc4)nc(N)n3)cc2)n1	PPO3	enzyme activity, inhibitor, absorbance	40.9
O=C(NO)c1cncc(OS(=O)(=O)Oc2ccc3ccccc3c2)c1	HDAC2	enzyme activity, inhibitor, fluorescence	1.46
Nc1nc(-c2ccc(I)cc2)cc(-c2ccc(-c3cc(-c4ccc(I)cc4)nc(N)n3)cc2)n1	PPO3	enzyme activity, inhibitor, absorbance	30.6
C=CCNC(=O)C(C)N1CCCC(c2ccc(O)cc2)C1 (stereo not drawn)	HTR2A	calcium signal, antagonist	15.8
C=CC(=O)N1CCCN(C(=O)c2cc(Sc3cnc(NC(=O)C4CC4)s3)c(C)cc2OC)C[C@H]1C	Tyrosine-protein kinase TXK (TXK, Homo sapiens, UniProt P42681)	enzyme activity, inhibitor	0.261
O=C(c1cc(C2CCNC2)[nH]n1)N1CCC(c2cccc(Cl)c2)C1 (stereo not drawn)	HTR2A	calcium signal, antagonist	19.3
Cc1ccc(-c2cc(-c3ccc(-c4cc(-c5ccc(C)cc5)nc(N)n4)cc3)nc(N)n2)cc1	PPO3	enzyme activity, inhibitor, absorbance	37.2
CCc1c(C)nc(-c2ccc(Cl)s2)nc1Nc1ccc(CC(=O)O)cc1	PDE4A	enzyme activity, inhibitor, FP	~3.7
